Source: publication PMC9418647 (European Journal of Drug Metabolism and Pharmacokinetics, 2022)

Columns and labels:
[1] = cited from earlier work
OATP1B3 = molecular target: T1, OATP1B3 (Homo sapiens, UniProt Q9NPD5); assay: Uptake assay for OATP1B3 inhibition in HEK-OATP1B3 cells; type: in vitro ADME
T1 sequence (Q9NPD5 1-702): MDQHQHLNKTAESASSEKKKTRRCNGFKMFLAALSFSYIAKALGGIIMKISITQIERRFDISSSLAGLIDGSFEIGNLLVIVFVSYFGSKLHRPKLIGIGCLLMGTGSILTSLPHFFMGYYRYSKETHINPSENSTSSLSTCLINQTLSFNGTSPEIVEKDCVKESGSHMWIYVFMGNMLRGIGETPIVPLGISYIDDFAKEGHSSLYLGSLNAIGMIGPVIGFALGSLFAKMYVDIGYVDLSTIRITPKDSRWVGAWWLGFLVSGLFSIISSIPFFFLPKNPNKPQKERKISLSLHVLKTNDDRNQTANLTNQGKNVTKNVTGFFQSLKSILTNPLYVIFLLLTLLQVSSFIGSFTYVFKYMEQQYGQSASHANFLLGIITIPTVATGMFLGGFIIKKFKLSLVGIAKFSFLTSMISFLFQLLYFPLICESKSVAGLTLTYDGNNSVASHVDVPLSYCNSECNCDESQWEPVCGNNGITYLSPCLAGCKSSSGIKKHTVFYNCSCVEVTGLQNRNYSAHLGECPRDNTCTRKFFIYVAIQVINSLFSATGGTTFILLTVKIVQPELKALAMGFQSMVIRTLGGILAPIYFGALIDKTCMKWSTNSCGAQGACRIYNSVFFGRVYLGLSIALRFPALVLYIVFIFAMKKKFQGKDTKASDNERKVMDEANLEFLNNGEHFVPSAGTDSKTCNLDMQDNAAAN
Procedure, shortened: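 Transporter-mediated transport measured across a test-compound concentration range. Where inhibition stayed below 50% at the top concentration, IC50 was reported as greater than the highest tested concentration.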

[2] = Clinical study: safety and tolerability; type: in vivo, human
Procedure, shortened: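 Healthy men given finerenone 40 mg once daily for 10 days, with rosuvastatin. Supine BP, HR and 12-lead ECG recorded after 15 min rest, pre-dose and up to 24 h post-dose. Haematology and chemistry including serum electrolytes taken pre-dose and at 24 and 48 h, except after separated dosing. Adverse events elicited with non-leading questions through follow-up.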

OATP1B1 = molecular target: T2, OATP1B1 (Homo sapiens, UniProt Q9Y6L6); assay: Uptake assay for OATP1B1 inhibition in HEK-OATP1B1 cells; type: in vitro ADME
T2 sequence (Q9Y6L6 1-691): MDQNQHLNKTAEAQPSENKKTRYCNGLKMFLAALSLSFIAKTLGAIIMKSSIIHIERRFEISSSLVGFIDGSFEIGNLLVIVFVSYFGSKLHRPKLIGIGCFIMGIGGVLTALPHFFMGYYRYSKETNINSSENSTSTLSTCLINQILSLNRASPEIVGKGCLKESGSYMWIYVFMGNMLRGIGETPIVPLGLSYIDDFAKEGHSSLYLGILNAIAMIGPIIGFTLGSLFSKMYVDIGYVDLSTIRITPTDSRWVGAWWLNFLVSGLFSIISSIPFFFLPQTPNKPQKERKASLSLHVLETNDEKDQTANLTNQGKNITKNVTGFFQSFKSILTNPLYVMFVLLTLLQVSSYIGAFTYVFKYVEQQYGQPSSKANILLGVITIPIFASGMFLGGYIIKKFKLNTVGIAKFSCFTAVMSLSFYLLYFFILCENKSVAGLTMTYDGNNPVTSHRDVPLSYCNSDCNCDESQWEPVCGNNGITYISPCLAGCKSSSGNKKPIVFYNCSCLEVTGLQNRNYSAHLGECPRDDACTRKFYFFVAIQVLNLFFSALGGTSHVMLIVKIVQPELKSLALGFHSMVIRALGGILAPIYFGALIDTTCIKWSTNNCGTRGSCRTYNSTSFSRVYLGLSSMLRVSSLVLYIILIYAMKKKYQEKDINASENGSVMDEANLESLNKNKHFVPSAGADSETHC
Procedure, shortened: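 OATP1B1 uptake measured across a test-compound concentration range. IC50 reported as greater than the top concentration if inhibition stayed below 50%, and that concentration was then used in the calculation. AUC ratio estimated by the basic static model, assuming substrate clearance runs solely via the transporter.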

[3] = finerenone 20 mg; cited from earlier work
[4] = cited from earlier work; remark: listed apart in the source

CC1=NN(c2ccc(C)c(C)c2)C(=O)/C1=N\Nc1cccc(-c2cccc(C(=O)O)c2)c1O [eltrombopag]
rosuvastatin AUC ratio [1]: 1.55
rosuvastatin Cmax ratio [1]: 2.03

CCOc1ncc(C)c2c1[C@H](c1ccc(C#N)cc1OC)C(C(N)=O)=C(C)N2 [Finerenone, finerenone]
IC50 (OATP1B3): > 10 µM
changes in potassium levels ([2]; finerenone 40 mg): no relevant changes in potassium levels
serious or severe adverse events ([2]; finerenone 40 mg alone or with rosuvastatin): no serious or severe AEs
tolerability ([2]; repeated doses of finerenone 40 mg once daily, healthy male volunteers): well tolerated
IC50 (OATP1B1): 3.2 µM
predicted AUC ratio (AUCR), inhibition of OATP1B1 (OATP1B1; basic model R = 1 + [I]inlet,max,u (or Cmax,u)/IC50): 1.182
effect on repaglinide (CYP2C8 and OATP substrate) [3]: no effect
absolute bioavailability [4]: 43.5%
administered dose excreted in feces [4]: approximately 20%
administered dose excreted in urine [4]: About 80%
dose excreted unchanged in feces [4]: < 0.2%
dose excreted unchanged in urine [4]: < 1%
share of metabolic clearance by CYP3A4 ([4]; remainder attributable to CYP2C8): about 90%

Cc1ccc(C)c(OCCCC(C)(C)C(=O)O)c1 [gemfibrozil]
increase of rosuvastatin AUC [1]: 1.88 fold
increase of rosuvastatin Cmax [1]: 2.21 fold

CC(C)c1nc(N(C)S(C)(=O)=O)nc(-c2ccc(F)cc2)c1/C=C/[C@@H](O)C[C@@H](O)CC(=O)O [Rosuvastatin, rosuvastatin]
Tmax (expected) [1]: approximately 5 h

CO[C@H]1/C=C/O[C@@]2(C)Oc3c(C)c(O)c4c(O)c(c(/C=N/N5CCN(C)CC5)c(O)c4c3C2=O)NC(=O)/C(C)=C\C=C\[C@H](C)[C@H](O)[C@@H](C)[C@@H](O)[C@@H](C)[C@H](OC(C)=O)[C@@H]1C [rifampicin]
CP-I AUC ratio [1]: 4.0
CP-III AUC ratio [1]: 3.3
rosuvastatin AUC ratio [1]: 5.0
